The values that follow come from ChEMBL document CHEMBL1132924, “Molecular determinants of MAO selectivity in a series of indolylmethylamine derivatives: biological activities, 3D-QSAR/CoMFA analysis, and computational simulation of ligand recognition” (J Med Chem, 2000).

In assay [1] the target is T1, Amine oxidase [flavin-containing] B (Rattus norvegicus, UniProt P19643).
T1 sequence (P19643 whole entry): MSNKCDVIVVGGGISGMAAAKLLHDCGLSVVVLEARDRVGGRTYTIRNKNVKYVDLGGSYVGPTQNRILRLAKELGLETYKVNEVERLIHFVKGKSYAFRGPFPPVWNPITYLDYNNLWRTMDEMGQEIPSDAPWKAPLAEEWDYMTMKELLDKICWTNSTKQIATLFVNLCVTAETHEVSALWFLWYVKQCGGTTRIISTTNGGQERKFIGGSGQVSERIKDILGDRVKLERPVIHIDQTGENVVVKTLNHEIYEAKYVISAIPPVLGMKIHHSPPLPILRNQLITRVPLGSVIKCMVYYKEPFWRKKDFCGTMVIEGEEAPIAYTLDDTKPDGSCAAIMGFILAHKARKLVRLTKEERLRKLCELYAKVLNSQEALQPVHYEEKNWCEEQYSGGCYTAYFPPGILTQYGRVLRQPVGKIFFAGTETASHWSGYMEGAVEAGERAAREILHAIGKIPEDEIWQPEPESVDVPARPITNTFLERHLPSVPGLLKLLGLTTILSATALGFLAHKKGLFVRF
The assay can be described thus: (§1) Inhibitory activity against Monoamine oxidase B. The essentials:
(§2)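 Enzyme is a mitochondrial fraction from livers of male Sprague-Dawley rats (200-250 g), homogenised in 50 mM potassium phosphate pH 7.2. Activity followed at 37 °C with 333 µM benzylamine, product appearance read at 250 nm. Ki for reversible complex formation came from direct fitting of progress curves recorded at varying inhibitor concentrations.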

Assay [2] deals with T2, Amine oxidase [flavin-containing] A (Rattus norvegicus, UniProt P21396).
T2 sequence (P21396 whole entry): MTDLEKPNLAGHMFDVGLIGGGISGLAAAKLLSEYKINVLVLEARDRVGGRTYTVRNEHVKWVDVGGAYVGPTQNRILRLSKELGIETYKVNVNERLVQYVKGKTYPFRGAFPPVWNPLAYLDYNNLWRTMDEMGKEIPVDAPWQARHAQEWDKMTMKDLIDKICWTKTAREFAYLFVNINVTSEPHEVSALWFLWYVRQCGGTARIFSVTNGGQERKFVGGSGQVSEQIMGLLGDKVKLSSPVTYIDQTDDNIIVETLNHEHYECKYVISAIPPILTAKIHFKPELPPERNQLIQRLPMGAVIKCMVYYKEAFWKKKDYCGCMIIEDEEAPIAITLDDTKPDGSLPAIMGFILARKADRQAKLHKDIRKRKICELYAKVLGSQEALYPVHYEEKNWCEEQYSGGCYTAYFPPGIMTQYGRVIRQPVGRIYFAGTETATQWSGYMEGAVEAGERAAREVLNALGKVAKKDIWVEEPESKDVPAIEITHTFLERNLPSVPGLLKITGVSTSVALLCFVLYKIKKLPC
As to the kind of experiment: (§3) Inhibitory activity against Monoamine oxidase A. The method, boiled down: (§4)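 Rat liver mitochondrial fraction (male Sprague-Dawley, 200-250 g), homogenised in 50 mM potassium phosphate pH 7.2. Kynuramine 40 µM as substrate with MAO-B activity blocked beforehand by L-deprenyl, product read at 324 nm. Ki for reversible complex formation obtained by direct analysis of spectrophotometric reaction progress curves over varying inhibitor concentrations.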

Assay [3] concerns the target T2, Amine oxidase [flavin-containing] A. The assay is described as §3. The essentials: as §4
The source holds these as a separate data set.

Assay [4] addresses T1, Amine oxidase [flavin-containing] B. The assay is described as §1. The method, boiled down: as §2
This is another data set of the same source.

Usually Ki stands for a measure of affinity in units of concentration, obtained from inhibition or displacement.

Take `c1ccc(CNCc2cn(Cc3ccccc3)c3ccccc23)cc1`: the results for the Ki in assay [1], in assay [2] and in assay [3] were 362 µM, 244 µM and 245 µM, respectively.

For `C#CCNCc1cc2cc(OC)ccc2n1C`, the Ki in assay [1] was 0.004 µM; in assay [2] it was 0.0008 µM; in assay [3], 0.000813 µM.

Regarding `C#CCN(Cc1ccccc1)Cc1cc2ccccc2n1C`, the values for the inhibition constant (Ki) in assay [1], in assay [2] and in assay [3] were 60 µM, 10 µM and 10 µM, respectively.

As to `Cn1c(CNCc2ccccc2)cc2ccccc21`, the figures for the inhibition constant Ki in assay [1], in assay [2] and in assay [3] were 48 µM, 34 µM and 33.9 µM, respectively.

Take `C#CCN(Cc1ccccc1)Cc1cn(Cc2ccccc2)c2ccccc12`: the figures for the inhibition constant (Ki) in assay [1] and in assay [2] were 260 µM and greater than 1000 µM, respectively.

As to `CNCc1cn(Cc2ccccc2)c2ccccc12`, the results for the Ki in assay [1], in assay [2] and in assay [3] were 338 µM, 167 µM and 166 µM, respectively.

As to `CC#CCN(Cc1ccccc1)Cc1cc2ccccc2n1C`, the inhibition constant Ki was 50 µM in assay [1] and greater than 1000 µM in assay [2].

As to `CC#CCN(C)Cc1cc2cc(O)ccc2n1C`, the inhibition constant Ki in assay [1] is 8.8 µM; in assay [2], 0.0057 µM; in assay [3], 0.00575 µM.

Consider `CC#CCN(C)Cc1cc2ccccc2n1C`, for which the Ki in assay [1] is 0.03 µM; in assay [2] it was 0.0043 µM; in assay [3], 0.00427 µM.

Turning to `C#CCNCc1cc2cc(OCc3ccccc3)ccc2[nH]1`, the Ki in assay [1] was 0.00075 µM; in assay [2], 0.79 µM.

`C#CCNCc1cc2ccccc2n1C`: the Ki is 3.83 µM in assay [1], 0.24 µM in assay [2] and 0.24 µM in assay [3].

For the molecule `C#CCNCc1cc2cc(O)ccc2n1C`, the Ki in assay [1] was 8.9 µM; in assay [2], 4 µM; in assay [3] it was 3.98 µM.

As for `CCNCc1cn(Cc2ccccc2)c2ccccc12`, the results for the Ki in assay [1], in assay [2] and in assay [3] were 429 µM, 262 µM and 263 µM, respectively.

As for `C#CCN(C)Cc1cn(Cc2ccccc2)c2ccccc12`, the inhibitory constant (Ki) in assay [1] is 476 µM; in assay [2], 160 µM; in assay [3], 158 µM.

`C#CCN(C)Cc1cc2cc(O)ccc2n1C`: the values for the inhibition constant (Ki) in assay [1], in assay [2] and in assay [3] were 0.82 µM, 0.004 µM and 0.00398 µM, respectively.

For `C#CCN(C)Cc1cc2ccccc2n1C`, the Ki in assay [1] is 0.003 µM; in assay [2], 0.0003 µM; in assay [3], 0.000302 µM.

As to `C#CCN(C)Cc1cc2cc(OC)ccc2n1C`, the inhibitory constant (Ki) in assay [1] is 0.03 µM; in assay [4] it was 0.0575 µM; in assay [2], 0.0015 µM; in assay [3] it was 0.00151 µM.

Regarding `c1ccc(CNCc2cc3ccccc3[nH]2)cc1`, the Ki in assay [1] was 159 µM; in assay [2] it was 87 µM; in assay [3], 87.1 µM.

Regarding `CC(C)NCc1cn(Cc2ccccc2)c2ccccc12`, the Ki in assay [1] was 438 µM; in assay [2], 133 µM; in assay [3] it was 132 µM.

With `CC#CCN(C)Cc1cc2cc(OC)ccc2n1C`, the figures for the Ki in assay [1], in assay [2] and in assay [3] were 0.37 µM, 0.0014 µM and 0.00141 µM, respectively.

Take `CC#CCNCc1cc2cc(OCc3ccccc3)ccc2[nH]1`: the Ki in assay [1] is 0.015 µM; in assay [3], 15.1 µM.
